Results on two molecules are retold here after ChEMBL document CHEMBL1124429, “Heterocyclic analogues of benzamide antiarrhythmic agents” (J Med Chem, 1989).

Structures are written as SMILES. Values joined by “and” are separate entries in the source; they are usually repeats but may differ in a detail not shown here. Identical values can stand only once.

The species entered for series [1] is Canis familiaris. Kind of series: Percent change from control in the functional refractory period (FRP) at 10 uM conc. on Canine ventricular muscle fibre. On the set-up: species or system Canis lupus familiaris, Muscle tissue. A digest of the protocol: (§1)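 Canine right ventricular papillary muscle strips were superfused at 36 ± 0.5 °C with saline gassed with 95% O2/5% CO2. Diastolic threshold was found with 2-ms stimuli at 4000 ms cycle length, then pacing at 4× threshold for 60 min equilibration. FRP was measured at 1000 ms cycle length by S1-S2 premature stimulus after every tenth S1. Conduction time came from a bipolar electrogram. Various compound concentrations were tested, one compound per strip, with vehicle controls. Percent change from control was taken at 10 µM, or the maximum change with its concentration; for N ≥ 3, mean with range.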

The species entered for series [2] is Canis familiaris. The experiment in a line: Maximum percent change in repolarization at 1 uM concentration on Canine Purkinje fibers. Type of series: functional, Canis lupus familiaris, Purkinje fiber. The procedure, abridged: (§2)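 Isolated canine Purkinje fibers were superfused with physiological saline gassed with 95% O2/5% CO2 (pH 7.35–7.40) at 36 ± 0.5 °C. Paced at 1.0 Hz with 2-ms pulses at twice diastolic threshold. After up to 1 h stabilization, compounds were tested over 10^-8 to 10^-3 M, 30 min per concentration, one compound per fiber, with vehicle controls. Intracellular microelectrodes (3 M KCl) recorded Vmax and APD95; maximum percent change from control is reported with its concentration.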

Series [3] is filed under the species Canis familiaris. The experiment in a line: Maximum Percent change from control in the rate of rise of phase 0 of the action potential at 30 uM concentration on Canine Purkinje fibers. Also noted: species or system Canis lupus familiaris, Purkinje fiber. Particulars: dog, in vitro. A digest of the protocol:
as §2

The species entered for series [4] is Canis familiaris. Kind of series: Maximum percent change in repolarization at 30 uM concentration on Canine Purkinje fibers. Type of series: functional, Canis lupus familiaris, Purkinje fiber. A digest of the protocol: as §2
The species named for series [5] is Canis familiaris. Kind of series: Percent change from control in conduction time (CT) at 10 uM concentration tested on Canine ventricular muscle fibre.; M is minimal(<10% change in CT). The settings on record: Canis lupus familiaris, Muscle tissue. Type of series: functional. The procedure, abridged:
as §1

For series [6], the species on record is Canis familiaris. The experiment in a line: Percent change in repolarization at 10 Purkinje fibers.; value ranges from 3-7. Format: functional, Canis lupus familiaris, Purkinje fiber. A digest of the protocol:
(§3)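 Canine Purkinje fibers were held in oxygenated (95% O2–5% CO2) physiological saline, pH 7.35–7.40, at 36 ± 0.5 °C and paced at 1.0 Hz with 2-ms pulses at twice diastolic threshold. Intracellular microelectrodes (3 M KCl) recorded Vmax and APD95 simultaneously. After up to 1 h of stabilization, compounds were tested from 10^-8 to 10^-3 M with 30 min per concentration. One compound per fiber, with vehicle controls. For N ≥ 3, values are the mean with the range.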

Series [7] is filed under the species Canis familiaris. Kind of series: Percent change from control in the rate of rise of phase 0 of the action potential at 10 uM concentration on Canine Purkinje fibers. On the set-up: species or system Canis lupus familiaris, Purkinje fiber. Particulars: dog, in vitro.
For series [8], the species on record is Canis familiaris. The experiment in a line: Maximum Percent change from control in the rate of rise of phase 0 of the action potential at 100 uM concentration on Canine Purkinje fibers. Format: Canis lupus familiaris, Purkinje fiber. The settings on record: dog, in vitro. The procedure, abridged:
as §2

The species named for series [9] is Canis familiaris. Kind of series: Maximum percent change in conduction time (CT) at 100 uM concentration tested on Canine ventricular muscle fibre. Type of series: functional, Canis lupus familiaris, Muscle tissue. A digest of the protocol: as §1
Series [10] is filed under the species Cavia porcellus. Kind of series: Concentration of compound which gives a 20% decrease in contractile force was tested on papillary muscle of guinea pig, activity was expressed as EC-20; NR is not reached.. Particulars: Muscle tissue. Type of series: functional. A digest of the protocol:
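Contractile force measured in an isolated cardiac muscle preparation. Value is the concentration giving a 20% decrease in force of contraction. NR marks that this decrease was not reached. Values come from individual experiments; for N ≥ 3, the mean is given with the range.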

The species named for series [11] is Canis familiaris. The experiment in a line: Maximum percent change in repolarization at 0.1 uM concentration on Canine Purkinje fibers. Format: functional, Canis lupus familiaris, Purkinje fiber. A digest of the protocol: as §2
Series [12] is filed under the species Canis familiaris. The experiment in a line: Maximum percent change in functional refractory period (FRP) at 100 uM on Canine ventricular muscle fibre. Also noted: species or system Canis lupus familiaris, Muscle tissue. A digest of the protocol: as §1
The species entered for series [13] is Canis familiaris. Kind of series: Maximum percent change in functional refractory period (FRP) at 10 uM on Canine ventricular muscle fibre. Also noted: species or system Canis lupus familiaris, Muscle tissue. The procedure, abridged: as §1
For series [14], the species on record is Canis familiaris. The experiment in a line: Percent change from control in conduction time (CT) at 10 uM concentration tested on Canine ventricular muscle fibre.; value ranges from -20-2. Type of series: functional, Canis lupus familiaris, Muscle tissue. A digest of the protocol:
as §1

For series [15], the species on record is Canis familiaris. Kind of series: The maximum percent change in action potential (Vmax) at concentration observed (100 uM) was tested on Canine Purkinje fibers. On the set-up: species or system Canis lupus familiaris, Purkinje fiber. The settings on record: dog. A digest of the protocol:
as §3

Series [16] is filed under the species Canis familiaris. The experiment in a line: Maximum percent change in repolarization at 10 uM concentration on Canine Purkinje fibers. Format: functional, Canis lupus familiaris, Purkinje fiber. A digest of the protocol:
as §2

The species named for series [17] is Canis familiaris. Kind of series: Percent change in repolarization at 10 Purkinje fibers.; value ranges from -13 - -3. Format: functional, Canis lupus familiaris, Purkinje fiber. The procedure, abridged: as §3
The species named for series [18] is Canis familiaris. Kind of series: Maximum percent change in conduction time (CT) at 10 uM concentration tested on Canine ventricular muscle fibre. Type of series: functional, Canis lupus familiaris, Muscle tissue. The procedure, abridged: as §1
The species entered for series [19] is Canis familiaris. Kind of series: The maximum percent change in action potential (Vmax) at concentration observed (30 uM ) was tested on Canine Purkinje fibers. Also noted: species or system Canis lupus familiaris, Purkinje fiber. The settings on record: dog. The procedure, abridged:
as §3

The species entered for series [20] is Canis familiaris. The experiment in a line: Percent change from control in the functional refractory period (FRP) at 10 uM conc on Canine ventricular muscle fibre.; value ranges from -9-28. On the set-up: species or system Canis lupus familiaris, Muscle tissue. A digest of the protocol:
as §1

For series [21], the species on record is Canis familiaris. The experiment in a line: Maximum percent change in repolarization at 100 uM concentration on Canine Purkinje fibers. Format: functional, Canis lupus familiaris, Purkinje fiber. A digest of the protocol: as §2
Series [22] is filed under the species Canis familiaris. Kind of series: Percent change from control in the rate of rise of phase 0 of the action potential at 10 uM concentration on Canine Purkinje fibers.; value ranges from -20 - -3. Type of series: organism-based, Canis lupus familiaris, Purkinje fiber. The settings on record: dog, in vitro.

Turning to `CCN(CC)CCCNC(=O)c1c(O)cc(C)nc1C`, the FRP in series [1] was found to be 13%. For the same molecule, the APD95 in series [2] was determined as 4%; in series [4], 15%; in series [6] it was 5%; in [11], 5%. Further, the Vmax is given as -1% in series [3], 4.6% in [7] and 7% in series [8]. In addition, the CT result is “Minimal” in [5] and -7% in series [9]. For the same molecule, in [10], the EC20 entry was “Not reached”.
Consider `CCN(CC)CCCNC(=O)c1cccc2[nH]ccc12`, for which the FRP in series [12] was found to be 36%; in series [13] it was 11%; in [20], 10%. The APD95 in [4] is reported as -22%; in series [16] it was -3%; in [17], -7.7%; in series [21] it was -26%. The CT in series [14] is given as -8.8%; in series [18] it was -7%; in [9], 12%. The Vmax in series [15] is -31%; in series [19] it was -15% and -39%; in series [22], -11.3%.
